Source: PubChem
Rows were chosen to be rich in hits. Some 2.3% of all compounds tested hit in one or more screens of this group.
Fam108B counter: blocks mouse Fam108B hydrolase in RBBP9 counter-screen; recombinant Fam108B, FP-Rh probe fluorescence polarization; inhibition, % at 9.51 µM; hit rate 0.33% among 300,000; AID 1947;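 active = inhibition above the screen mean inhibition plus 3 SD, computed separately per campaign, cut at about 18% in these data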;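 note: inhibitors lower polarization as less probe binds the enzyme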
GSTO1 inh: GSTO1 inhibition, counter-screen for RBBP9 inhibitors; hit rate 1.1% among 300,000; inhibition, % at 5.96 µM; recombinant GSTO1, activity-based probe fluorescence polarization;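 active = inhibition above the campaign mean inhibition plus 3 SD, cut at about 35% in these data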;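 note: 0% = GSTO1-1 with DMSO and 100% = wells lacking GSTO1-1 enzyme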
PME-1 primary: blocks human protein phosphatase methylesterase 1; recombinant PME-1, FP-Rh probe fluorescence polarization; inhibition, % at 5.9 µM; hit rate 0.53% among 320,000;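 active = inhibition above the campaign mean of all compounds plus 3 SD, cut at about 26% in these data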;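 note: competitive labeling of PME-1 active site by serine hydrolase directed probe; 0% = PME-1 with DMSO and 100% = wells lacking PME-1 enzyme; inhibitors block probe labeling so polarization falls and inhibition rises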
PAD4 FP inh: blocks human protein arginine deiminase 4; Q9UM07; recombinant PAD4, RCA probe fluorescence polarization; inhibition, % at 6.36 µM; hit rate 0.41% among 330,000; AID 485272;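 active = percent inhibition above a cutoff equal to the mean of all tested compounds plus 3 SD, cut at about 15% in these data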;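 note: 0% = PAD4 with RCA probe and DMSO and 100% = probe without PAD4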
Target sequence (Q9UM07 whole entry, looked up): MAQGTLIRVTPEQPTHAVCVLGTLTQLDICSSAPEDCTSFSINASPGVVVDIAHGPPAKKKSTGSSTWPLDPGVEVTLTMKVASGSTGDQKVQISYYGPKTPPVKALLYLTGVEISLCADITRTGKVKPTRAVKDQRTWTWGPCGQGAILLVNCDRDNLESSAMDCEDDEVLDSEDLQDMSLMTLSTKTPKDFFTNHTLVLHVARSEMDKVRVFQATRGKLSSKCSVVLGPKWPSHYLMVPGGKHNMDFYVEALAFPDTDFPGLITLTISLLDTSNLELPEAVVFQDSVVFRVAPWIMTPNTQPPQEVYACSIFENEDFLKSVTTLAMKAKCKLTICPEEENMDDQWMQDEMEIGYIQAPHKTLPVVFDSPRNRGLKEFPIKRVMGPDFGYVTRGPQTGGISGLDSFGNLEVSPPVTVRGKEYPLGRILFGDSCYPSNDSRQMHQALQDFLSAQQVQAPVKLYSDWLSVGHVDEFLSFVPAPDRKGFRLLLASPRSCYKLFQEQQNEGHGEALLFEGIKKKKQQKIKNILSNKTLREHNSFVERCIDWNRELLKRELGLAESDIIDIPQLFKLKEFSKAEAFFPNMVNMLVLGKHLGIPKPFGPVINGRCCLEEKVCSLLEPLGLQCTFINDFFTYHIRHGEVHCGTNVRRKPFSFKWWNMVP
RBBP9 inhibitor: inhibitors of human serine hydrolase RBBP9 | O75884 | inhibition, % at 7.94 µM | AID 1515 | recombinant RBBP9, FP-Rh probe fluorescence polarization | hit rate 0.2% among 220,000;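 active = inhibition above the campaign mean of all tested compounds plus 3 SD, cut at about 14% in these data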;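 note: plate controls were DMSO wells with RBBP9 for no effect and wells lacking RBBP9 protein for full effect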
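Test system: recombinant human RBBP9; Timing: 30 min then 45 min, 25 °C; Detection: fluorescence polarization; Control set: RBBP9 with DMSO as uninhibited control, no-protein wells as full inhibition; Compound dosing: one concentration, 7.94 µM nominal, 0.794% DMSO; Probe or stimulus: FP-Rh activity-based probe, 375 nM before mixing.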
PRMT1 inh: PRMT1 (human) inhibition, primary screen. Q99873. hit rate 1.3% among 370,000. recombinant PRMT1, activity-based probe fluorescence polarization. inhibition, % at 2.79 µM;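 active = inhibition above about 21% made by adding two undisclosed values, limit read from the data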
PRMT1 inh conf: PRMT1 (human) inhibition, FP confirmation; inhibition, % at 2.79 µM; shares compounds with PRMT1 inh; recombinant His-PRMT1, activity-based probe fluorescence polarization; AID 687036; hit rate 42% among 3,300;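 active = mean inhibition across replicates above the hit cutoff derived for the earlier primary screen, cut at about 22% in these data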
* = called active by the depositor; / = no result given.

SMILES | Fam108B counter | GSTO1 inh | PME-1 primary | PAD4 FP inh | RBBP9 inhibitor | PRMT1 inh | PRMT1 inh conf
O=C(Nc1ccc(Cl)c(Cl)c1)Nc1ccc(N2CCCC2)c(S(=O)(=O)Nc2ccccc2Cl)c1 | 16 | -76 | 15 | -10 | 0 | 4 | /
Cc1ccc(-c2nc3cnccn3c2Nc2ccc3c(c2)OCO3)o1 | -4 | 15 | -2 | -6 | -1 | 26* | 2
CN(Cc1ccc2c(c1)CCCN2C)C(=O)[C@H]1O[C@@H](n2ccc(=O)[nH]c2=O)[C@H](O)[C@@H]1O | / | / | / | / | / | 52* | 7
O=C1CC(N2CCC(c3nc4ccccc4o3)CC2)C(=O)N1Cc1cccs1 (stereo not drawn) | 3 | 5 | 1 | 5 | -1 | 47* | 2
Cc1ccc(S(=O)(=O)N2CCCCC2)cc1C(=O)N(CCc1ccccc1)Cc1ccccc1 | 1 | -2 | -1 | 6 | / | -1 | /
O=c1ccc2ccc(O)cc2o1 | / | / | / | / | / | 2 | /
Cc1ccc(Nc2n[nH]c(=S)s2)c(C)c1 | / | / | / | / | / | 35* | 36*
CCOC(=O)c1[nH]c(Cc2[nH]c(C(=O)OCC)c(C)c2CCC(=O)OC)c(CCC(=O)OC)c1C | 0 | 10 | 5 | 0 | -2 | 0 | /
Cc1cc(C)c2nc(C)cc(Nc3ccc(C(=O)NCCO)cc3)c2c1 | 3 | 1 | 5 | 2 | -1 | 3 | /
CCCCn1c(N)c(N(CC)C(=O)c2c(CC)noc2C)c(=O)[nH]c1=O | -3 | 7 | -5 | 1 | / | -1 | /
O=C(Nc1ccccc1N1CCCCC1)c1cccc(OC(F)F)c1 | -3 | -1 | -3 | -2 | / | -6 | /
CC1C(=O)N(Cc2cn(CCC3OCCCO3)nn2)CCS(=O)(=O)N1Cc1ccc(-c2ccc(F)nc2)cc1 (stereo not drawn) | / | / | / | / | / | 55* | -3
CSc1cnn(Cc2ccccc2)c(=O)c1SCc1ccccc1 | 2 | 15 | 0 | 4 | -8 | 74* | 6
N#CCCN1CCN(C(=S)c2ccc(-c3ccc(Cl)cc3)o2)CC1 | 0 | -10 | -1 | 3 | 2 | / | /
CCNC(=O)c1sc(=S)n(CC)c1N | 5 | 11 | -10 | 5 | -3 | 8 | /
S=c1[nH]cc(-c2ccccc2)n1-c1ccccc1 | 5 | 0 | -2 | 2 | -6 | 34* | 12
Cc1ccc([N+](=O)[O-])cc1-c1[nH]c(-c2ccc(O)c(O)c2)nc1-c1ccccc1 | 17 | 6 | 18 | -5 | -15 | 1 | /
c1coc(-c2nc3c([nH]2)CCc2nonc2-3)c1 | 0 | -6 | -10 | -3 | -4 | 72* | 0
O=[N+]([O-])c1ccc(N=Cc2sc3ccccc3c2O)cc1 | -1 | 1 | -4 | -6 | -9 | 49* | 6
O=S(=O)(c1cccc(-c2nnco2)c1)N1CCOCC1 | 1 | 15 | -12 | -2 | -5 | 0 | /
Oc1cccc(CN2CCOCC2)c1O | / | / | / | / | / | 33* | 9
O=C(CSC1=NCCS1)Nc1ccc(S(=O)(=O)NC2CCCCC2)cc1 | 3 | -12 | 8 | 13 | -2 | 29* | 26*
COCCCNC(=O)c1ccccc1Oc1ccccc1 | -1 | 6 | -5 | 1 | -7 | -1 | /
Cc1cnc(NC(=O)CCCc2nc3ccccc3s2)s1 | 4 | 13 | -6 | 3 | -9 | 49* | 21
CN(Cc1ccccc1)C(=O)c1c[nH]c2ccc(S(=O)(=O)N3CCOCC3)cc2c1=O | 5 | -1 | -1 | -3 | 6 | 1 | /
SMILES | Fam108B counter | GSTO1 inh | PME-1 primary | PAD4 FP inh | RBBP9 inhibitor | PRMT1 inh | PRMT1 inh conf
Cc1ccc(/C=N/N2CCN(Cc3cccc4ccccc34)CC2)o1 | 4 | 8 | 1 | 2 | -8 | 26* | -1
O=C(CCN1C(=O)/C(=C\c2ccccc2F)SC1=S)N1CCOCC1 | / | / | / | / | / | -4 | /
O=C(CSC1=NCCS1)Nc1ccc(S(=O)(=O)N2CCCCCC2)cc1 | -1 | -12 | 2 | 4 | -10 | 38* | 52*
CC(=O)Nc1ccc(S(=O)(=O)N[C@@H](C)C(=O)N2CCN(c3ccccn3)CC2)cc1 | -1 | 5 | 1 | 9 | / | 38* | 23*
CC(=O)c1cccc(NC(=O)/C(=C\c2ccco2)NC(=O)c2cccs2)c1 | 0 | 5 | 1 | 1 | -2 | 19 | /
Cc1ccc(-c2ccc(CCC(=O)O)o2)cc1 | -3 | 4 | -8 | -1 | -1 | 40* | 40*
Cn1c(=O)c2ccccc2n2c(=S)[nH]nc12 | 4 | 3 | 3 | 4 | / | 0 | /
O=[N+]([O-])c1cccc(/C=N/n2c(COc3ccccc3)n[nH]c2=S)c1 | 2 | 0 | 4 | 5 | 0 | 11 | /
CCN(CC)C(=O)Oc1cc2c(-c3cc4cccc(OC)c4o3)cc(=O)oc2cc1C | -2 | 1 | 0 | 5 | / | 6 | /
CC(C)NC(NC(=O)Cc1ccccc1)C(Cl)(Cl)Cl (stereo not drawn) | 2 | 1 | -3 | -1 | -3 | 3 | /
CCOC(=O)C1(c2ccccc2)SC(C(=O)OCC)(c2ccccc2)S1 (stereo not drawn) | / | / | / | / | / | 71* | 59*
CC(=O)Nc1ccc(NC(=O)CC2SC(=O)N(CC(=O)c3ccccc3)C2=O)cc1 (stereo not drawn) | -1 | 4 | 0 | 5 | / | 29* | 20
COc1ccc(-c2cc(-c3ccc(O)cc3)nc(N)c2C#N)cc1OC | 1 | 3 | -8 | 2 | -7 | 3 | /
C[c-]1[c-](C)[c-](C)[c-](C)[c-]1C.[Fe].c1cc2nccc(N3CCCC3)[c-]2c1 (stereo not drawn) | 4 | -3 | -2 | -8 | / | 26* | 8
CC1(C)CC2(CC(c3ccc(F)cc3)c3ccc(O)cc3O2)NC(=S)N1 (stereo not drawn) | 1 | 3 | 2 | -1 | -9 | 17 | /
Cc1cc(C)cc(-n2c3nc4ccccc4nc3c3c(=O)n(Cc4ccco4)cnc32)c1 | -13 | -17 | -9 | -13 | -9 | 52* | 18
C=CCn1c(SCC(C)=O)nc2scc(-c3ccc(C)o3)c2c1=O | 2 | 5 | -4 | -5 | / | 25* | 10
COc1ccc(CNC(=O)c2ccc(Cn3nc(C)cc3C)o2)cc1 | 1 | 1 | -1 | -4 | / | 3 | /
Cc1cccc(NC(=O)CSc2nc3nc(C)cc(C)c3c(=O)[nH]2)c1 | 2 | 10 | -4 | 0 | -5 | -2 | /
O=C(O)c1cc(N/N=C/c2cccc3ccccc23)ccc1Cl | 0 | 0 | -2 | -7 | / | 3 | /
